# ChEMBL document CHEMBL4145654, “Structure-Based Discovery of CF53 as a Potent and Orally Bioavailable Bromodomain and Extra-Terminal (BET) Bromodomain Inhibitor” (J Med Chem, 2018)
# pIC50, pKd: −log10 of the molar value.
# Experiments:
# MOLM-13 = assay: Growth inhibition of human MOLM13 cells after 4 days by WST-8 assay; assay type: functional, cell-based; details: MOLM-13, 96 h
# In short: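 Leukemia cells, used within 3 months of thaw, were seeded at 10 000 cells/well and exposed to serially diluted compound in culture medium for 4 days. WST-8 reagent was added at 10% (v/v) final for 1−3 h, and absorbance was read at 450 nm. Readings were normalized to DMSO-treated cells, and the IC50 was fitted by nonlinear regression.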
# [1] = AUC in Balb/c mouse at 5 mg/kg, iv by LC-MS/MS analysis; assay type: ADME, organism-based; details: in vivo
# In short: (§1)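 Balb/c mice dosed iv at 5.0 mg/kg or po at 25 mg/kg, compound in vehicle of 20% (v/v) PCP and 70% (v/v) PBS. Serial blood samples taken at 0, 5, 15, 30 min and 1, 2, 4, 6, 8, 24 h. Plasma obtained by centrifugation and stored at −80 °C. Analysis by LC-MS/MS, positive-ion MRM. Parameters from noncompartmental analysis.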
# [2] = Apparent volume of distribution in Balb/c mouse at 5 mg/kg, iv by LC-MS/MS analysis; assay type: ADME, organism-based; details: in vivo, read-out: Vz; in short: as §1
# [3] = AUC in Balb/c mouse at 25 mg/kg, po by LC-MS/MS analysis; assay type: ADME, organism-based; details: in vivo; in short: as §1
# RS4-11 = assay: Antitumor activity against human RS4:11 cells xenografted in SCID mouse assessed as tumor growth inhibition at 50 mg/kg administered via oral gavage measured on day 35; assay type: functional; details: RS4-11, po, 840 h, read-out: TGI
# In short: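 Each SCID mouse received a single dorsal subcutaneous tumor of 5 × 10⁶ RS4;11 or MDA-MB-231 cells in 50% Matrigel. At about 100 mm3, mice were randomised to treatment or vehicle control groups. Dosing was by oral gavage at the stated schedules. Tumor volume was L × W²/2, and body weight was tracked. TGI versus vehicle at end of treatment was tested by unpaired two-tailed t-test.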
# Mus musculus = assay: Toxicity in SCID mouse xenografted with human RS4:11 cells assessed as change in body weight at 10 to 50 mg/kg administered via oral gavage measured 2 to 3 times per week during compound dosing and measured weekly post treatment; assay type: organism-based; details: in vivo
# In short: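 Xenografts raised by subcutaneous dorsal injection of 5 × 10⁶ cells in 50% Matrigel into SCID mice, one tumor per mouse. Mice randomized to treatment or vehicle groups at about 100 mm3 tumor volume. Compounds given by oral gavage at the indicated dose-schedules, with percentage body-weight change tracked alongside tumor volume (L × W²/2).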
# [4] = target: T1, Bromodomain-containing protein 2 (Homo sapiens, UniProt P25440); assay: Binding affinity to human BRD2 bromodomain 1 (K71 to N194 residues) expressed in bacterial expression system by BROMOscan assay
# T1 sequence (P25440 whole entry, the tested form may be a part): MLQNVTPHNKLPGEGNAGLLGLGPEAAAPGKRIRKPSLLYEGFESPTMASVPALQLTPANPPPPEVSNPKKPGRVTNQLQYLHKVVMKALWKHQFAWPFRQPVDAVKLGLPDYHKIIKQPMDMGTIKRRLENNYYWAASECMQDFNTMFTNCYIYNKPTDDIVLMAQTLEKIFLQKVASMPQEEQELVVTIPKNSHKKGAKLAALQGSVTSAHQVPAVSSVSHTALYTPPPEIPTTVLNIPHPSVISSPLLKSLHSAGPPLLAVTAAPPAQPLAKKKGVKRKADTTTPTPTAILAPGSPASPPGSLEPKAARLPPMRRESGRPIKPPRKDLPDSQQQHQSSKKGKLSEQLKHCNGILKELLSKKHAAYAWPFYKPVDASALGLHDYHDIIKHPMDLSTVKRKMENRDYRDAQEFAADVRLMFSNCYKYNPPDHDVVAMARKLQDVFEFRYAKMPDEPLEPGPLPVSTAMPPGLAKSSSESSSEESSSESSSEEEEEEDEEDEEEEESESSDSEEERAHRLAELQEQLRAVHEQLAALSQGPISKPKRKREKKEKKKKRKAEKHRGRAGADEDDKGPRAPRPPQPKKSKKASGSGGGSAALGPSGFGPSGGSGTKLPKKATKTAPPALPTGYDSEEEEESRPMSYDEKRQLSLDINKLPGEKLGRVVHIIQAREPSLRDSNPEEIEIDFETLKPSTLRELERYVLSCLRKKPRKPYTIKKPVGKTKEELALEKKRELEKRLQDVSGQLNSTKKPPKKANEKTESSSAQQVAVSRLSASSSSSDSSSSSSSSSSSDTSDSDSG
# [5] = target: T1, Bromodomain-containing protein 2; assay: Binding affinity to human BRD2 bromodomain 2 (E348 to D455 residues) expressed in bacterial expression system by BROMOscan assay
# [6] = target: T2, Bromodomain-containing protein 3 (Homo sapiens, UniProt Q15059); assay: Binding affinity to human BRD3 bromodomain 1 (P24 to E144 residues) expressed in bacterial expression system by BROMOscan assay
# T2 sequence (Q15059 whole entry, the tested form may be a part): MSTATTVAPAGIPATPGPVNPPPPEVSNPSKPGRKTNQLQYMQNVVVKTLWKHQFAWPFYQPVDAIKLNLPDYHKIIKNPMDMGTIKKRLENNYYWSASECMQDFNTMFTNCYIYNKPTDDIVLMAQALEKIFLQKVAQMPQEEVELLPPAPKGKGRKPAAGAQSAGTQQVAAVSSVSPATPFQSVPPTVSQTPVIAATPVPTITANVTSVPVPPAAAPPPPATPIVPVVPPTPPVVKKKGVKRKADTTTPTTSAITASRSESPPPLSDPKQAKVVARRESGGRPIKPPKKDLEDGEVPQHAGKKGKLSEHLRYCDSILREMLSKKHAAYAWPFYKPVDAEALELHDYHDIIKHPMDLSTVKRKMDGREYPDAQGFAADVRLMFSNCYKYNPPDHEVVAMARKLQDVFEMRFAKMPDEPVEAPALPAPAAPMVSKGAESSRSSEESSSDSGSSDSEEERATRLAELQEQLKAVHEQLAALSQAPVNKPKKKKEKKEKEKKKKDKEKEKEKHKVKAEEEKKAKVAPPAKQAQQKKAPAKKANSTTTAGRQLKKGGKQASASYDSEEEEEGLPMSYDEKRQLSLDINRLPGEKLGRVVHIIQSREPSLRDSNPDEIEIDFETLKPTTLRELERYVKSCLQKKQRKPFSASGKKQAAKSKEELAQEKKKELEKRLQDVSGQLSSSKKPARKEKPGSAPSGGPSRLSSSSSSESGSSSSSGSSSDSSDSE
# [7] = target: T2, Bromodomain-containing protein 3; assay: Binding affinity to human BRD3 bromodomain 2 (G306 to P416 residues) expressed in bacterial expression system by BROMOscan assay
# [8] = target: Bromodomain-containing protein 4 (Homo sapiens, UniProt O60885); assay: Binding affinity to human BRD4 bromodomain 1 (N44 to E168 residues) expressed in bacterial expression system by BROMOscan assay
# [9] = target: Chromatin remodeling regulator CECR2 (Homo sapiens, UniProt Q9BXF3); assay: Binding affinity to human CECR2 (P423 to D543 residues) expressed in bacterial expression system by BROMOscan assay
# [10] = target: ATPase family AAA domain-containing protein 2 (Homo sapiens, UniProt Q6PL18); assay: Binding affinity to human ATAD2A (Q981 to R1108 residues) expressed in bacterial expression system by BROMOScan assay
# [11] = target: Bromodomain-containing protein 1 (Homo sapiens, UniProt O95696); assay: Binding affinity to human BRD1 (E556 to A688 residues) expressed in bacterial expression system by BROMOScan assay
# [12] = target: Histone acetyltransferase KAT2A (Homo sapiens, UniProt Q92830); assay: Binding affinity to human GCN5L2 (E726 to K837 residues) expressed in bacterial expression system by BROMOScan assay
# Histone acetyltransferase KAT2A, sequence (Q92830 whole entry, the tested form may be a part): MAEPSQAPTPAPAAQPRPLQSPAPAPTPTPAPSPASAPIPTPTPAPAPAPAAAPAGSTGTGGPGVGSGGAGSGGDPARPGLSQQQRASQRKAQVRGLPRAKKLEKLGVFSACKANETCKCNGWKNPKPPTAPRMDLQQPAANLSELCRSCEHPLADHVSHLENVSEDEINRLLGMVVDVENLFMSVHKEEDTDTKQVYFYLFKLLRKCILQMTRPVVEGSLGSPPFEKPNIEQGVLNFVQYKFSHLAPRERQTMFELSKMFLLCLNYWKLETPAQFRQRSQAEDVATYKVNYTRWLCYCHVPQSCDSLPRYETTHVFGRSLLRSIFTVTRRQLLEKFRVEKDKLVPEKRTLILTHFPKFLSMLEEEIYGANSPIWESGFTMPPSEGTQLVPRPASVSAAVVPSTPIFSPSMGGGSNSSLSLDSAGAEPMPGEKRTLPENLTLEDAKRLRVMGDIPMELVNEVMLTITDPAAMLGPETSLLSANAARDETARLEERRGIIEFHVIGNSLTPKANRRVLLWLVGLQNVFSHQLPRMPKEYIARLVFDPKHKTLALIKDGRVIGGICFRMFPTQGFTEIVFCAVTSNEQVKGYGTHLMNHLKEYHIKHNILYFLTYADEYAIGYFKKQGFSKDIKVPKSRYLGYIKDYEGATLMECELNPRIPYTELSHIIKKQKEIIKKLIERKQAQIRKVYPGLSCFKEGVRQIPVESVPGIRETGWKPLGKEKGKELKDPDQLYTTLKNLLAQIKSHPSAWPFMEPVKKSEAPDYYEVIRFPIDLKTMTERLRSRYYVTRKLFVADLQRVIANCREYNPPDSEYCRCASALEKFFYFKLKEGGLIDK
# Protein polybromo-1 = Protein polybromo-1 (Homo sapiens, UniProt Q86U86); assay: Binding affinity to human PBRM1 bromodomain 2 (S178 to E291 residues) expressed in bacterial expression system by BROMOScan assay
# [13] = target: SWI/SNF-related matrix-associated actin-dependent regulator of chromatin subfamily A member 2 (Homo sapiens, UniProt P51531); assay: Binding affinity to human SMARCA2 (S1377 to Q1486 residues) expressed in bacterial expression system by BROMOScan assay
# [14] = target: Transcription initiation factor TFIID subunit 1-like (Homo sapiens, UniProt Q8IZX4); assay: Binding affinity to human TAF1L bromodomain 2 (Q1523 to D1654 residues) expressed in bacterial expression system by BROMOScan assay
# Transcription initiation factor TFIID subunit 1-like, sequence (Q8IZX4 whole entry, the tested form may be a part): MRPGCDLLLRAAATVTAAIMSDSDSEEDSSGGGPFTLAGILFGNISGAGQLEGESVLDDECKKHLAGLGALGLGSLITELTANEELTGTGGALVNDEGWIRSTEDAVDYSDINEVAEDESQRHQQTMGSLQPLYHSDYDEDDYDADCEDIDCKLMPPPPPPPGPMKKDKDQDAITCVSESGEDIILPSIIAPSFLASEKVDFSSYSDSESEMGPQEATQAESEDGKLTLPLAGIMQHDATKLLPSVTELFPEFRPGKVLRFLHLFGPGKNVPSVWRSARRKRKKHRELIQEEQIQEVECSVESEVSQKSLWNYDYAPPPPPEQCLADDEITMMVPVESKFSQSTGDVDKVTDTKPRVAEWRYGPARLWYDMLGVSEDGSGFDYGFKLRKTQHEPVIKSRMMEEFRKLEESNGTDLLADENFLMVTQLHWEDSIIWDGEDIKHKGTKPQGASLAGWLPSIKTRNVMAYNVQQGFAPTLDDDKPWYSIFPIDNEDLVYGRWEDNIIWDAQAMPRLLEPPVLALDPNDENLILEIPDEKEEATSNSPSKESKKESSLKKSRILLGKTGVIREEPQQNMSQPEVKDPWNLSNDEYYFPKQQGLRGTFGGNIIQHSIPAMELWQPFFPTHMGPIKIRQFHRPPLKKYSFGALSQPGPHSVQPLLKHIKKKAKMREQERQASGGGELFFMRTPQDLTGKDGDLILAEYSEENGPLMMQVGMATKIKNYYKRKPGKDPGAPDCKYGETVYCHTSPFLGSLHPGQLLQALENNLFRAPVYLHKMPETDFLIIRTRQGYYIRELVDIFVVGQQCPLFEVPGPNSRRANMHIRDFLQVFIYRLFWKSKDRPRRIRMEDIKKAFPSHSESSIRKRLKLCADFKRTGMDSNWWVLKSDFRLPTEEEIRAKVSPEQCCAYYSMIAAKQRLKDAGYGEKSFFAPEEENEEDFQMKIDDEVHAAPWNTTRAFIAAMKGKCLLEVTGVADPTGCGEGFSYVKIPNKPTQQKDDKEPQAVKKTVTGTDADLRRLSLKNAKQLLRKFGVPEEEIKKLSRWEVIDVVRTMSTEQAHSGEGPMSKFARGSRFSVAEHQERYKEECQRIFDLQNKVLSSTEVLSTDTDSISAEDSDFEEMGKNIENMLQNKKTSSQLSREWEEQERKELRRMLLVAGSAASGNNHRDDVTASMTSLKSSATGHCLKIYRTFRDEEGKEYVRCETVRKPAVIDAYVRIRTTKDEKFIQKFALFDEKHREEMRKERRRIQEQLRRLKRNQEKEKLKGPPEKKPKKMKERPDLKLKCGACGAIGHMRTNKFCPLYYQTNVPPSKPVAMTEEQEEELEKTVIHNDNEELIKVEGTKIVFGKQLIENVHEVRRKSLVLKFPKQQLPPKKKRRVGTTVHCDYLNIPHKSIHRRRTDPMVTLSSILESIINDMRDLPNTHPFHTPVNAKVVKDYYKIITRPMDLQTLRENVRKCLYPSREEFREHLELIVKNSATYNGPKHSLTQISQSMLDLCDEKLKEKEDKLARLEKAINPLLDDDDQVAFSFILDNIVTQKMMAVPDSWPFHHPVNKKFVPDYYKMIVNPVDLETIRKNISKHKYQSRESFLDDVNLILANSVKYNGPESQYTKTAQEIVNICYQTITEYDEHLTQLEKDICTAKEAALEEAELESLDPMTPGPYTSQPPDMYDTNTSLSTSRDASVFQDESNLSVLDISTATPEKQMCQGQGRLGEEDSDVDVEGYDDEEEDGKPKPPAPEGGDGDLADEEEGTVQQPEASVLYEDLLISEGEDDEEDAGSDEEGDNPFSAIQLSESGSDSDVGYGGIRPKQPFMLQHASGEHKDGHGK
# [15] = target: Transcription intermediary factor 1-alpha (Homo sapiens, UniProt O15164); assay: Binding affinity to human TRIM24 (P790 to P977 residues) expressed in bacterial expression system by BROMOScan assay
# Homo sapiens [16] = organism: Homo sapiens; assay: Selectivity index, ratio of Kd for human CECR2 (P423 to D543 residues) to Kd for human BRDT bromodomain 1 (N21 to E137 residues)
# Homo sapiens [17] = organism: Homo sapiens; assay: Selectivity index, ratio of Kd for human CECR2 (P423 to D543 residues) to Kd for human BRD3 bromodomain 1 (P24 to E144 residues)
# Homo sapiens [18] = organism: Homo sapiens; assay: Selectivity index, ratio of Kd for human CECR2 (P423 to D543 residues) to Kd for human BRD4 bromodomain 2 (K333 to E460 residues)
# Homo sapiens [19] = organism: Homo sapiens; assay: Selectivity index, ratio of Kd for human EP300 (A1040 to G1161 residues) to Kd for human BRD2 bromodomain 1 (K71 to N194 residues)
# Homo sapiens [20] = organism: Homo sapiens; assay: Selectivity index, ratio of Kd for human EP300 (A1040 to G1161 residues) to Kd for human BRD2 bromodomain 2 (E348 to D455 residues)
# Homo sapiens [21] = organism: Homo sapiens; assay: Selectivity index, ratio of Kd for human EP300 (A1040 to G1161 residues) to Kd for human BRD4 bromodomain 1 (N44 to E168 residues)
# Homo sapiens [22] = organism: Homo sapiens; assay: Selectivity index, ratio of Kd for human CREBBP (R1081 to G1197 residues) to Kd for human BRD2 bromodomain 2 (E348 to D455 residues)
# Homo sapiens [23] = organism: Homo sapiens; assay: Selectivity index, ratio of Kd for human CREBBP (R1081 to G1197 residues) to Kd for human BRD3 bromodomain 2 (G306 to P416 residues)
# Homo sapiens [24] = organism: Homo sapiens; assay: Selectivity index, ratio of Kd for human CREBBP (R1081 to G1197 residues) to Kd for human BRD4 bromodomain 1 (N44 to E168 residues)
smiles,measurement,setting,value
COc1cc2c(cc1-c1c(C)noc1C)[nH]c1nc(C)nc(Nc3cc(C4CC4)nn3C)c12,pIC50,MOLM-13,8.15
same,AUC,[1],9.05 µM·h
same,Vd,[2],0.83 L/kg
same,AUC,[3],32.2 µM·h
same,inhibition in vivo at 50 mg/kg,RS4-11,72.3%
same,Activity,Mus musculus,Non-Toxic
same,pKd,[4],8.96
same,pKd,[5],9.22
same,pKd,[6],9.28
same,pKd,[7],9.31
same,pKd,[8],8.66
same,pKd,[9],6.24
same,pKd,[10],< 5.30
same,pKd,[11],< 5.30
same,pKd,[12],< 5.30
same,pKd,Protein polybromo-1,< 5.52
same,pKd,[13],< 5.30
same,pKd,[14],< 5.30
same,pKd,[15],< 5.40
same,Selectivity Index,Homo sapiens [16],> 50
same,Selectivity Index,Homo sapiens [17],> 50
same,Selectivity Index,Homo sapiens [18],> 50
same,Selectivity Index,Homo sapiens [19],> 50
same,Selectivity Index,Homo sapiens [20],> 50
same,Selectivity Index,Homo sapiens [21],> 50
same,Selectivity Index,Homo sapiens [22],> 20
same,Selectivity Index,Homo sapiens [23],> 20
same,Selectivity Index,Homo sapiens [24],> 20
